Data reported in PMC9530962 (Redox Biology, 2022).
Where two headings read alike, the source gives them in different places.

How the values were obtained:
[1] = format: in vivo, SD rats
Outline: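 Male SD rats (8 weeks, 200 ± 20 g) were acclimated for 1 week. Each rat got one intragastric dose of AAI, alone or with lycopene; controls were n = 6. Three rats were killed at each time point: 0.25, 0.5, 1, 2, 4, 8, 12, 24 and 48 h. Kidney (0.3–1 g) was homogenized in normal saline at 1:3 (w:v), and AAI was measured by HPLC.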

[2] = test system: C57BL/6 mice with renal injury induced by aristolochic acid exposure; experiment: AAN mouse model: body weight, kidney coefficient, HE/PAS histopathology; format: in vivo
Outline: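 Male SPF C57BL/6 mice (6 weeks, 18–20 g) were acclimated for 1 week, then split into 5 groups (n = 6). Dosing was intragastric for 28 days, with vehicle 0.5% CMC. AAI 10 mg/kg/day was given at 13:00, and LYC 5 or 20 mg/kg/day at 08:00. Mice were killed 24 h after the last dose. Kidney coefficient = kidney/body weight. Kidney sections were stained with HE, PAS and Masson and scored for histopathology and tubular injury.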

[3] = test system: C57BL/6 mice with renal injury induced by aristolochic acid exposure; experiment: Renal function, kidney injury markers and oxidative stress markers in AAN mice; format: in vivo; details: for Cr and BUN levels in the serum: mice
Outline: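 C57BL/6 AAN model: AAI 10 mg/kg/day intragastric for 28 days, with LYC 5 or 20 mg/kg/day given separately. Blood was taken 24 h after the last dose and centrifuged at room temperature for serum. Serum creatinine and BUN were measured with commercial kits, and serum KIM-1 and NGAL by ELISA. MDA, SOD, T-AOC and GSH-PX were measured with commercial kits.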

[4] = test system: C57BL/6 mice with renal injury induced by aristolochic acid exposure; format: in vivo
[5] = NRK52E cytotoxicity; format: cell-based; details: rat, NRK52E renal tubular epithelial cells
Outline: (§1)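 NRK52E rat tubular epithelial cells were seeded at 8000 cells/well. Treatment was 24 h with AAI (0–80 μM) or LYC (0–40 μM), or AAI 40 μM with LYC 5 or 10 μM; drug went in by medium change at 40–50% density. CCK-8 (10% in serum-free DMEM) was added for 2 h at 37 °C and A450 read. Viability % = (OD sample − OD blank)/(OD control − OD blank) × 100. Morphology and confluence were viewed by light microscopy.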

[6] = test system: NRK52E cells; experiment: NRK52E cytotoxicity; format: cell-based; details: NRK52E
Outline: as §1

[7] = test system: Nrf2-HO-1 antioxidant pathway; format: cell-based; details: NRK52E
[8] = test system: TNF-α/NF-κB signaling pathway; format: cell-based; details: NRK52E
[9] = test system: NRK52E cells; format: cell-based
[10] = Aristolochic lactam; format: in vivo; details: rats, after oral gavage of AAI
[11] = HPLC determination of lycopene content in rat kidney after oral gavage; format: in vivo, SD rats; details: rats
Outline: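 Rats (male SD) got one intragastric dose of AAI plus lycopene, and three were killed per time point (0.25–48 h). For each sample, 0.5 g kidney was homogenized with 1 ml saline. Protein in 100 μL homogenate was precipitated with 100 μL absolute ethanol, then 200 μL n-hexane (0.01% BHT) was added. HPLC used a C18 column (150 × 4.6 mm, 5 μm) with methanol:acetonitrile:dichloromethane 50:33:17, detection at 472 nm, 25 °C.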

[12] = test system: Nrf2 antioxidant system, NF-κB signaling pathway and apoptosis-related genes in kidney; experiment: Nrf2 system, NF-κB pathway and apoptosis gene expression in kidneys of AAN mice; format: in vivo, C57BL/6 mice
[13] = oral gavage of lycopene; ref Previous studies; cited from earlier work
[14] = mice, AAN group (AAI 10 mg/kg/day, 28 days)

**Q.** Which results are given for `COc1cccc2c1cc([N+](=O)[O-])c1c(C(=O)O)cc3c(c12)OCO3` [AAI, Aristolochic acid A]?
**A.** AA-I contents in kidney ([1]; rats, Group AAI + LYC, 15min after intragastric administration): 0; AA-I contents in kidney ([1]; rats, Group AAI + LYC, 30min): 7.955 ± 0.8107; AA-I contents in kidney ([1]; rats, Group AAI + LYC, 1h): 0; AA-I contents in kidney ([1]; rats, Group AAI + LYC, 2h): 1.516 ± 0.1493; AA-I contents in kidney ([1]; rats, Group AAI + LYC, 4h): 0; AA-I contents in kidney ([1]; rats, Group AAI + LYC, 8h): 0; AA-I contents in kidney ([1]; rats, Group AAI + LYC, 12h): 0; AA-I contents in kidney ([1]; rats, Group AAI + LYC, 24h): 0; AA-I contents in kidney ([1]; rats, Group AAI + LYC, 48h): 0; AA-I contents in kidney ([1]; rats, Group AAI, 15min after intragastric administration): 0; AA-I contents in kidney ([1]; rats, Group AAI, 30min): 8.546 ± 1.478; AA-I contents in kidney ([1]; rats, Group AAI, 1h): 0; AA-I contents in kidney ([1]; rats, Group AAI, 2h): 1.616 ± 0.04743; AA-I contents in kidney ([1]; rats, Group AAI, 4h): 0; AA-I contents in kidney ([1]; rats, Group AAI, 8h): 0; AA-I contents in kidney ([1]; rats, Group AAI, 12h): 0; AA-I contents in kidney ([1]; rats, Group AAI, 24h): 0; AA-I contents in kidney ([1]; rats, Group AAI, 48h): 0; time after feeding at which AAI has been metabolized completely in the kidney ([1]; rats, oral gavage of AAI): 2 h; contents of CR and BUN in the serum (preliminary experiment) ([2]; mice, AAI 10 mg/kg/day, vs normal control): significantly increased; body weight [2, 14]: significantly reduced; scores of renal histopathology and tubular injury [2, 14]: significantly increased; renal index ([2]; mice, AAN group (AAI 10 mg/kg/day, 28 days) vs control): significantly lower; Cr and BUN levels in the serum ([3]; AAN group vs control): significantly higher; renal interstitium fibrosis (MASSON staining) ([4]; mice, AAN group vs control): severely fibrotic; expression of IL-12 in the kidneys ([4]; model mice vs control): decreased; expression of TNF-α, IL-6, IL-10 in the kidneys ([4]; model mice vs control): increased; viability at 24 h, 40 μM [5]: 60%; degree of cell fusion ([6]; AAI group, light microscopy): about 50%; expression of Nrf2, Keap-1, HO-1, NQO1, GSH-PX, and SOD ([7]; AAI exposure vs control): decreased; content of ROS ([7]; AAI group vs control): increased; expression of NF-κB-p65, TNF-α, and IL-6 ([8]; AAI group vs control): increased; NF-κB-P65 nuclear expression ([8]; AAI group, immunofluorescence): significantly increased; number of apoptotic cells (early and late) ([9]; AAI group vs control, flow cytometry): significantly increased

**Q.** For `CC(=O)O[C@@H]1CC[C@@]2(C)[C@@H](CC[C@]3(C)[C@@H]2C(=O)C=C2[C@@H]4[C@@H](C)[C@H](C)CC[C@]4(C)CC[C@]23C)[C@@]1(C)C(=O)O` [AKBA, Acetyl-11-keto-β-boswellic acid], which “content of ROS in the cells” value ([7]; AKBA 40 μM, AAI 40 μM) is on record?
**A.** decreased

**Q.** And the “expression of Nrf2, keap-1, HO-1, NQO1” value ([7]; AKBA 40 μM, AAI 40 μM)?
**A.** increased

**Q.** And the “expression of Bcl-2” value ([8]; AKBA 40 μM, AAI 40 μM)?
**A.** increased

**Q.** And the “expression of NF-κB, TNF-α, Bax, Cleaved-Caspase3” value ([8]; AKBA 40 μM, AAI 40 μM)?
**A.** decreased

**Q.** With `COc1cccc2c1cc1c3c(cc4c(c32)OCO4)C(=O)N1` [ALI, Aristolochic lactam] as the compound, how does the “accumulation of ALI in the kidney after 2 h” value [10] read?
**A.** no accumulation

**Q.** For `CC(C)=CCC/C(C)=C/C=C/C(C)=C/C=C/C(C)=C/C=C/C=C(C)/C=C/C=C(C)/C=C/C=C(\C)CCC=C(C)C` [Lycopene], which “content of AAI in the kidney of rats fed with lycopene compared with AAI alone” value ([1]; AAI + lycopene vs AAI alone) is on record?
**A.** no significant difference

**Q.** And the “time of highest lycopene content in the kidney” value [11]?
**A.** 6 h

**Q.** And the “lycopene content in the kidney after 24 h” value ([11]; 24 h)?
**A.** ~0

**Q.** And the “damaged renal tissue (HE and PAS staining)” value ([2]; AAN mice after lycopene intervention)?
**A.** significant improvement

**Q.** What about the body weight ([2]; AAN mice, AL20 group (LYC 20 mg/kg/d + AAI 10 mg/kg/day, 28 days)) of the same compound?
**A.** increased

**Q.** And the “renal tubular structure (HE and PAS staining)” value ([2]; mice, LYC group (LYC 20 mg/kg/d alone))?
**A.** intact without signs of lesions

**Q.** What about the “expression of AAI-induced lipid peroxidation product (MDA)” value ([3]; AAN mice) of the same compound?
**A.** significantly decreased

**Q.** And the “expression of antioxidant enzyme systems (T-AOC, SOD, and GSH-PX)” value ([3]; AAN mice)?
**A.** increased

**Q.** What about the “expression levels of KIM-1 and NGAL induced by AAI” value ([3]; AAN mice, serum, ELISA) of the same compound?
**A.** significantly reduced

**Q.** What about the “Cr and BUN levels in the serum” value ([3]; LYC group) of the same compound?
**A.** significantly lower

**Q.** What about the “degree of renal fibrosis (MASSON staining)” value ([4]; AAN mice after LYC intervention) of the same compound?
**A.** alleviated

**Q.** What about the “expression of TNF-α, IL-6, IL-10 and IL-12 in the kidneys” value ([4]; AAN mice, LYC 5 and 20 mg/kg/d, Western-blot, RT-PCR, ELISA) of the same compound?
**A.** reversed the expression of these genes in a dose-dependent manner

**Q.** And the cell viability ([6]; LYC 5 μM, 10 μM together with AAI, 24 h, dose-dependent)?
**A.** increased

**Q.** What about the Nrf2 intranuclear expression ([7]; AAI plus LYC intervention, dose-dependent) of the same compound?
**A.** significant increase

**Q.** And the “content of ROS” value ([7]; AAI plus LYC intervention, dose-dependent, DCFH-DA)?
**A.** significant decrease

**Q.** What about the NF-κB-P65 nuclear expression ([8]; AAI plus LYC intervention, immunofluorescence) of the same compound?
**A.** significantly decreased

**Q.** And the “expression of NF-κB-p65, TNF-α, IL-6, IkB and IL-12” value ([8]; AAI plus LYC treatment)?
**A.** reversed the expression of these proteins

**Q.** What about the “expression of IL-1β in the cells” value ([8]; LYC treatment vs AAI group, immunofluorescence) of the same compound?
**A.** significantly decreased

**Q.** What about the “expression of Bax, Cleaved-Caspase3, Cleaved-Caspase9, Bcl-2, Caspase-3, and Caspase-9” value ([9]; AAI plus LYC intervention, Western-blot and RT-PCR) of the same compound?
**A.** reversed the expression of these proteins

**Q.** And the “number of apoptotic cells” value ([9]; AAI plus LYC intervention, flow cytometry)?
**A.** significantly decreased

**Q.** And the cellular mitochondrial damage ([9]; AAI plus LYC intervention, transmission electron microscopy)?
**A.** significantly reduced

**Q.** What about the “expression of NF-κB-p65, TNF-α, IL-6, IL-10, IL-1β, IκB and IL-12 in the kidney” value ([12]; LYC intervention) of the same compound?
**A.** reversed the expression of these genes in a dose-dependent manner

**Q.** What about the “Nrf2, Keap-1, HO-1, NQO1, GSH-PX and SOD expression in the kidneys” value ([12]; lycopene treatment) of the same compound?
**A.** reversed the expression of these proteins

**Q.** What about the “time at which lycopene is most abundant in the kidney” value [13] of the same compound?
**A.** 6 to 8 h

**Q.** What does the source list for `Cc1ccccc1C(=O)N1CCc2cc(-c3nc(NC(=O)Cc4ccc5c(c4)OCO5)sc3C)ccc21` [ML385]?
**A.** effect of LYC on NF-κB, TNF-α, Bax, Cleaved-Caspase-3 and BCL-2 expression when ML385 was added ([8]; ML385 5 μM, AAI 40 μM, LYC): significantly reduced or even ineffective; effect of LYC on apoptosis (DAPI staining) after the addition of ML385 ([9]; AAI, LYC, ML385): the effect of LYC was inhibited
